According to article PMC5845419 (RMD Open, 2018):
Entries after “also recorded” stand apart in the source; their conditions may differ. Like-named read-outs stand apart in the source and are kept apart here.

Experiments:
[1] = assay type: in vivo, human
How it was run: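 Adults with gout, open-label, randomised by incomplete block design; 7-day treatment periods, oral dosing ~30 min after standardised breakfast. Serial plasma samples on days 7–35 and timed total-catch urine (1-hour rising to 2- or 10-hour intervals) with scheduled water intake. Plasma by protein precipitation, urine diluted with water; LC-MS/MS. Mixed-effects model (treatment fixed, subject random); geometric means.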

[2] = test system: serum urate (sUA); assay: Serum urate; assay type: in vivo, human; settings: 7 days, adults with gout
How it was run: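 Adults with gout, 7-day periods; second dose of twice-daily regimen given after evening meal ~10 hours after first. Serum sampled at preset intervals on baseline (day −1) and days 7–35; non-ULT subjects started colchicine ~day −7. Emax as maximum per cent sUA change from baseline; mixed-effects model (sequence, treatment fixed; subject random; baseline covariate) giving least-squares means.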

[3] = Safety and tolerability, phase IIa study in adults with gout; assay type: in vivo, human; settings: all dose combinations of verinurad (2.5–20 mg) and allopurinol 300 mg once daily
[4] = single oral 10 mg dose, healthy volunteers; cited from earlier work
[5] = allopurinol 600 mg once daily vs 300 mg twice daily
[6] = verinurad 2.5 mg + allopurinol 300 mg once daily
[7] = verinurad 20 mg + allopurinol 300 mg once daily

Oc1ncnc2[nH]ncc12 [allopurinol, reference compound]
least-squares geometric mean ratio (90% CI), allopurinol Cmax [1, 5]: 204 (162 to 257) | change of allopurinol Ae0–24 and CLR0–24 by verinurad ([1]; verinurad at any dose (2.5–20 mg) + allopurinol 300 mg once daily): generally unchanged | least-squares mean Emax (maximum per cent decrease in sUA from baseline) ([2]; allopurinol 300 mg once daily alone): 40% | least-squares mean Emax (maximum per cent decrease in sUA from baseline) ([2]; allopurinol 300 mg twice daily alone): 54% | least-squares mean Emax (maximum per cent decrease in sUA from baseline) ([2]; allopurinol 600 mg once daily alone): 54%

O=c1[nH]c(=O)c2c[nH]nc2[nH]1 [oxypurinol]
least-squares geometric mean ratio (90% CI), oxypurinol Cmax [1, 5]: 122 (103 to 146)

CC(C)(Sc1ccncc1-c1ccc(C#N)c2ccccc12)C(=O)O [verinurad]
Tmax ([1]; human, plasma, oral, median Tmax, range across verinurad doses 2.5–20 mg in combination with allopurinol 300 mg once daily): 3 to 3.97 h | Ae0–24 (amount excreted in urine) [1, 6]: 17.8 µg | Ae0–24 (amount excreted in urine) [1, 7]: 165 µg | effect of verinurad on plasma PK of allopurinol ([1]; verinurad 2.5–20 mg + allopurinol 300 mg once daily): no effect; also recorded: did not affect | least-squares mean Emax (maximum per cent decrease in sUA from baseline) [2, 6]: 47% | least-squares mean Emax (maximum per cent decrease in sUA from baseline) ([2]; verinurad 5 mg + allopurinol 300 mg once daily): 59% | least-squares mean Emax (maximum per cent decrease in sUA from baseline) ([2]; verinurad 7.5 mg + allopurinol 300 mg once daily): 60% | least-squares mean Emax (maximum per cent decrease in sUA from baseline) ([2]; verinurad 10 mg + allopurinol 300 mg once daily): 67% | least-squares mean Emax (maximum per cent decrease in sUA from baseline) ([2]; verinurad 15 mg + allopurinol 300 mg once daily): 68% | least-squares mean Emax (maximum per cent decrease in sUA from baseline) [2, 7]: 74% | tolerability [3]: generally well tolerated | tolerability ([3]; listed as Verinurad): well tolerated | fraction of dose absorbed [4]: ~ 64% | median time to maximum observed plasma concentration (Tmax) [4]: 0.5 h | terminal half-life [4]: 15 h
